PRMT1 inh = inhibitors of human PRMT1. recombinant PRMT1, activity-based probe fluorescence polarization. inhibition, % at 2.79 µM. 370,000 tested, 1.3% active;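 active means inhibition above about 21% made by adding two undisclosed values, limit read from the data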
Target sequence (Q99873 whole entry, looked up): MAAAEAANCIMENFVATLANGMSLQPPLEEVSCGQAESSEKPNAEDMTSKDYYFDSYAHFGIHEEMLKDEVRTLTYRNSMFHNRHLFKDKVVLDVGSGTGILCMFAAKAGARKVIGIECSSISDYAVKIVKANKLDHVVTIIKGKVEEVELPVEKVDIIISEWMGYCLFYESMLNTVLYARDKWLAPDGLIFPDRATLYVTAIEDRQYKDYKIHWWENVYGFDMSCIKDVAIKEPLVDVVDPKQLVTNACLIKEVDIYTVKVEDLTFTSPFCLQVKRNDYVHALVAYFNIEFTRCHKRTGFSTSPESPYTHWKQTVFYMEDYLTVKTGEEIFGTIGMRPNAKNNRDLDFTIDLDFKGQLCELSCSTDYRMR
TCR-CD3 inh = blocks the human TCR-CD3 interaction. TAMRA-labeled TCR probe fluorescence, biochemical. inhibition, % at 9.4 µM. 360,000 tested, 0.37% active;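 further: recombinant mutant TCR 2C K166C tagged with TAMRA read by polarization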
mABHD4 FP = ABHD4 (mouse) inhibition, primary FP screen | Q8VD66 | purified mABHD4, FP-Rh probe fluorescence polarization | inhibition, % at 8.92 µM | 370,000 tested, 0.54% active | AID 720543;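 active means inhibition exceeding the mean over every tested compound plus 3 SD, cut at about 30% in these data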
Target sequence (Q8VD66 whole entry, looked up): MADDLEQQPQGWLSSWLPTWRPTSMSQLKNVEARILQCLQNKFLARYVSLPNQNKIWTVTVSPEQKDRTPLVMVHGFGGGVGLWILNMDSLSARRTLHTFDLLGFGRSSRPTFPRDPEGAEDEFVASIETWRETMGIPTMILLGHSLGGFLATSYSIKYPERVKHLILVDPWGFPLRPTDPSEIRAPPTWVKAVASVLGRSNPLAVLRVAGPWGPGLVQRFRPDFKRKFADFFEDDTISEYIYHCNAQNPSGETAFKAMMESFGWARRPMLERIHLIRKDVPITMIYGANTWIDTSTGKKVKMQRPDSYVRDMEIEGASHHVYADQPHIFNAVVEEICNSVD
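Test system: mABHD4 protein | Buffer or medium: HEPES pH 7.0 buffer, 150 mM NaCl, 0.01% Pluronic F-127 | Probe or stimulus: FP-Rh fluorescent activity-based probe, added after compound pre-incubation | Timing: Pre-incubation 45 min, probe exposure 60 min, at 25 °C | Technique: Fluorescence polarization, excitation 525 nm, emission 598 nm, BODIPY TMR filters | Repeats: Single well per compound (singlicate)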
HTRA1 inhibitor = blocks human HTRA1 serine peptidase; Q92743; recombinant HTRA1, FP-rhodamine activity-based probe, fluorescence polarization; inhibition, % at 5.96 µM; 340,000 tested, 0.5% active; AID 504803; in the data active means inhibition above about 36%
rCAG RNA binder = molecules binding r(CAG) RNA repeats | r(CAG) RNA repeat, TO-PRO-1 dye displacement fluorescence | inhibition, % at 3 µM | 370,000 tested, 1.3% active | AID 651821;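 active means inhibition above the plate cutoff, the mean of all test compounds on that plate plus 3 SD, cut at about 35% in these data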;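 further: higher means more dye released from RNA so lower well fluorescence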
SIAE inh = human SIAE inhibition, primary screen. SIAE FP-Rh probe binding, fluorescence polarization. inhibition, % at 9.66 µM. 370,000 tested, 0.69% active;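 active means inhibition above a cutoff: mean of compounds within the control limits plus 3 SD of those, cut at about 17% in these data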
BSA TAMRA ctr = interferes with TAMRA-BSA probe, flagging TCR-CD3 hits. shares compounds with TCR-CD3 inh. TAMRA-labeled BSA probe fluorescence counterscreen. inhibition, % at 9.4 µM. 1,200 tested, 10% active. AID 652035; in the data active means inhibition above about 23%
TCR-CD3 conf = TCR-CD3 interaction inhibition, confirmation; shares compounds with TCR-CD3 inh; TAMRA-labeled TCR probe fluorescence binding assay; inhibition, % at 9.4 µM; 1,200 tested, 48% active; AID 652036
rCAG binder conf = r(CAG) RNA repeat binding, confirmation. TO-PRO-1 dye displacement fluorescence. inhibition, % at 3 µM. 4,300 tested, 70% active. shares compounds with rCAG RNA binder;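 active means inhibition above a per-plate cutoff, the mean inhibition of sample wells plus 3 SD, cut at about 35% in these data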;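 further: loss of TO-PRO-1 fluorescence as compound displaces dye from 1x1 AA loop RNA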
DNA CAG counter = DNA CAG dye complex inhibition counter-screen | shares compounds with rCAG RNA binder | d(CAG) DNA oligo TO-PRO-1 dye displacement, fluorescence | inhibition, % at 3 µM | 4,300 tested, 94% active | AID 652068;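 active means inhibition above its plate's cutoff, the mean test-well inhibition plus 3 SD, cut at about 4.8% in these data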;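 further: hits displace the dye from DNA and so lower well fluorescence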
dCAG dye DR = disrupts DNA CAG TO-PRO-1 complex in dose response; shares compounds with rCAG RNA binder; DNA CAG/GTC duplex TO-PRO-1 dye displacement fluorescence; IC50, µM; 250 tested, 20% active; AID 686960; in the data active means IC50 below about 10 µM
PRMT1 inh conf = PRMT1 (human) inhibition, FP confirmation; recombinant His-PRMT1, activity-based probe fluorescence polarization; AID 687036; shares compounds with PRMT1 inh; 3,300 tested, 42% active; inhibition, % at 2.79 µM;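 active means mean inhibition across replicates above the hit cutoff derived for the earlier primary screen, cut at about 22% in these data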
Large screens that a line does not name were inactive (follow-up assays come after a bar, where shown). The list is not random: actives were taken first. Their share in the collection is about 3.5%. Unless noted, no stated cut-off is given here; in the data, active means inhibition above about 19%; inactive means the rest.

Cc1oc(C(C)(C)C)cc1C(=O)Nc1cccc(/C=C\C(=O)O)c1	none
CN(CC#CC1=CCCCC1)/C(N)=N/C(=O)OCc1ccccc1	none (no result: TCR-CD3 inh, HTRA1 inhibitor)
CC(=O)Nc1ccc(S(=O)(=O)/N=C2/NC(=O)/C(=C\c3ccco3)S2)cc1	PRMT1 inh 35.2, rCAG RNA binder 57.2 | rCAG binder conf inactive | DNA CAG counter 11.5 | PRMT1 inh conf inactive
COc1cc(/C=C(\CCC(=O)O)c2nc3ccccc3s2)ccc1OCC(=O)Nc1c(Cl)cccc1Cl	none
O=C(O)c1cc(O)c2c(c1)[C@@H]([C@H]1c3cc(C(=O)O)cc(O)c3C(=O)c3c(O[C@@H]4O[C@H](CO)[C@@H](O)[C@H](O)[C@H]4O)cccc31)c1cccc(OC3O[C@H](CO)[C@@H](O)[C@H](O)[C@H]3O)c1C2=O (stereo partly drawn)	PRMT1 inh 32, TCR-CD3 inh 153, rCAG RNA binder 100, SIAE inh 68 | BSA TAMRA ctr inactive | TCR-CD3 conf 109 | rCAG binder conf 86 | DNA CAG counter 52 | PRMT1 inh conf inactive
CCN(c1ccccc1)S(=O)(=O)c1cc(NC(=O)CSc2n[nH]c(=O)[nH]c2=O)ccc1Cl	TCR-CD3 inh 66, rCAG RNA binder 48 | BSA TAMRA ctr 23 | TCR-CD3 conf 56 | rCAG binder conf inactive | DNA CAG counter 15
CCCCN1C(=O)Cc2c1nc(N)c1c(N)nc(N(CCC)CCC)c(C#N)c21	none
CCOc1ccccc1C(N)=O	none
O=C(N/N=C/c1sc(=O)[nH]c1-[n+]1ccc2ccccc2c1)c1ccccc1[O-]	PRMT1 inh 95, TCR-CD3 inh 33 | BSA TAMRA ctr inactive | TCR-CD3 conf 24 | PRMT1 inh conf inactive
Cc1cccc(NC(=O)Cn2nnc(-c3ccccc3F)n2)c1C	none (no result: TCR-CD3 inh, HTRA1 inhibitor)
COc1ccc([C@@H]2CC=C(C(=O)O)[C@H](c3ccc(Cl)cc3)N2S(=O)(=O)c2ccc(Cl)cc2)cc1	rCAG RNA binder 59.1 | rCAG binder conf 74.2 | DNA CAG counter 37.5
N#Cc1c(N(CCO)CCO)nc(N)c2c(N)nc3c(c12)CC(=O)N3CC1CCCO1 (stereo not drawn)	PRMT1 inh 30, TCR-CD3 inh 25, rCAG RNA binder 35 | BSA TAMRA ctr inactive | TCR-CD3 conf inactive | rCAG binder conf inactive | DNA CAG counter 5.7 | PRMT1 inh conf inactive
Cc1ccc(C(=O)N/C(=C/c2cn(-c3ccccc3)nc2-c2ccccc2)C(=O)O)cc1	rCAG RNA binder 52 | rCAG binder conf 45 | DNA CAG counter 12
Cc1cccc(C)c1NC(=O)COC(=O)c1c2c(nc3ccccc13)/C(=C\c1ccc3c(c1)OCO3)CCC2	PRMT1 inh 145, TCR-CD3 inh 58, SIAE inh 22 | BSA TAMRA ctr 49 | TCR-CD3 conf 30 | PRMT1 inh conf inactive
Cc1ccc(F)c(S(=O)(=O)NC(=O)C2(C)CCN2C(=O)Cc2ccc(C(C)(C)C)cc2)c1 (stereo not drawn)	none (no result: HTRA1 inhibitor)
O=[N+]([O-])c1ccccc1C=Nn1c(-c2cc(-c3ccccc3)n[nH]2)n[nH]c1=S	PRMT1 inh 41.9, rCAG RNA binder 47.3 (no result: TCR-CD3 inh, HTRA1 inhibitor) | rCAG binder conf 53.1 | DNA CAG counter 18.9 | PRMT1 inh conf inactive
Cc1ccc(C(C)C)c(OCc2ccc(C(=O)N/N=C/c3ccc(O)cc3O)cc2)c1	TCR-CD3 inh 26, rCAG RNA binder 38 | BSA TAMRA ctr inactive | TCR-CD3 conf 22 | rCAG binder conf inactive | DNA CAG counter 15
CCOC(=O)CP(=O)(c1ccccc1)c1ccccc1	none
CCCC(=O)Nc1ccc2c(c1)C(=O)N(C)[C@H]1CC[C@@H](CC(=O)OC)O[C@@H]1CO2	none (no result: TCR-CD3 inh, HTRA1 inhibitor)
Cc1ccc(-n2c(O)c(/C=N/NC(=O)C3COc4ccccc4O3)c3ccccc3c2=O)cc1 (stereo not drawn)	TCR-CD3 inh 20, rCAG RNA binder 82 | BSA TAMRA ctr inactive | TCR-CD3 conf 34 | rCAG binder conf 75 | DNA CAG counter 38
COC[C@H]1CCCN1c1cccc2c1S(=O)(=O)N1CC[C@@H](C1)O2	none (no result: TCR-CD3 inh, HTRA1 inhibitor)
CCCCCCCCC(=O)N/N=C/c1ccccn1	none
O=[n+]1c2c(n([O-])c3cc(F)c(N4CCCC4)cc31)CCC2	PRMT1 inh 35, TCR-CD3 inh 25 | BSA TAMRA ctr 29 | TCR-CD3 conf 28 | PRMT1 inh conf 47
O=C(O)Cc1ccc(C(=O)c2ccc(Cl)cc2Cl)s1	none
O=C(O)C1CSC(c2ccco2)N1 (stereo not drawn)	PRMT1 inh 27, TCR-CD3 inh 21 | BSA TAMRA ctr inactive | TCR-CD3 conf inactive | PRMT1 inh conf 32
COc1ccccc1NS(=O)(=O)c1cc(NC(=O)c2sccc2C)ccc1N1CCOCC1	none
CCCCCCCCN1C(=O)[C@@H](CC(=O)NCc2ccccc2)C[C@@]2(C(=O)OC)C1=C[C@H](COCc1ccccc1)O[C@@H]2C	none (no result: TCR-CD3 inh, HTRA1 inhibitor)
CN1C(=O)CC(N2CCC(c3nc4ccccc4s3)CC2)C1=O (stereo not drawn)	none
CCOC(=O)CNC(=O)CSc1nnc(-c2ccc(C(C)(C)C)cc2)n1-c1ccc(Cl)cc1	none (no result: TCR-CD3 inh, HTRA1 inhibitor)
NC(=O)c1sc2nc(-c3ccco3)ccc2c1N	PRMT1 inh 51, TCR-CD3 inh 20 | BSA TAMRA ctr inactive | TCR-CD3 conf inactive | PRMT1 inh conf inactive
O=C(NNc1ccccc1[N+](=O)[O-])Nc1ccc(Cl)c(Cl)c1	none
O=C1CC(=O)NC(SCC(=O)Nc2ccccc2[N+](=O)[O-])=N1	PRMT1 inh 28, TCR-CD3 inh 26, rCAG RNA binder 41 | BSA TAMRA ctr inactive | TCR-CD3 conf inactive | rCAG binder conf 52 | DNA CAG counter 24
CSc1nc(NCCOCCO)c2sc3nc(-c4ccco4)c4c(c3c2n1)CCC4	PRMT1 inh 41, TCR-CD3 inh 20, rCAG RNA binder 52 | BSA TAMRA ctr inactive | TCR-CD3 conf inactive | rCAG binder conf 38 | DNA CAG counter 18 | dCAG dye DR inactive | PRMT1 inh conf 24
